# Assay outcomes (PubChem BioAssay)
# Dyrk1A ADPGlo: inhibitors of rat Dyrk1A kinase | ADP-Glo luminescence, NFATc1 peptide | inhibition, % at 12.5 µM | actives 0.43% (n = 310,000) | AID 504441; in the data active means inhibition above about 50%;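 further: plate controls were vehicle with enzyme for no effect and no enzyme for full effect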
# Rtt109 Vps75: blocks Candida albicans Rtt109/Vps75 acetyltransferase activity. Q5AAJ8. purified Rtt109/Vps75, ThioGlo CoA-SH fluorescence, 4 h. inhibition, % at 34.9 µM. actives 0.16% (n = 330,000);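 active means inhibition of at least 50% in every replicate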
# Target sequence (Q5AAJ8 whole entry, looked up): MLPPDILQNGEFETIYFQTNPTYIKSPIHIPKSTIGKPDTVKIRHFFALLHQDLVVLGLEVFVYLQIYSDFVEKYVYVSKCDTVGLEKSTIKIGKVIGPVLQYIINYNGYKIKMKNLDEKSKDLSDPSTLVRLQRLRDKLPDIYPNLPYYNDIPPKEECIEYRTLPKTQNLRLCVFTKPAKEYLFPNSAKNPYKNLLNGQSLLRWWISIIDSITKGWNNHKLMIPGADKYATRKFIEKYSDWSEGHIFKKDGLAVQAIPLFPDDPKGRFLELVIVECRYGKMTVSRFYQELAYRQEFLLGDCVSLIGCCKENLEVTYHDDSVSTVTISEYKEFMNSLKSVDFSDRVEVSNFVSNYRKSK
# CAL PDZ FP-1: inhibitors of human CAL PDZ peptide binding; Q9HD26; purified CAL PDZ, TMR-peptide fluorescence polarization, 1 h; inhibition, % at 20 µM; actives 0.02% (n = 330,000); AID 504414;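 active means highest replicate inhibition of at least 40%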;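 further: plate controls were DMSO neutral control wells for no effect and unlabeled competitor peptide control wells for full effect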
#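 Material: tagged CAL PDZ domain; buffer or medium: 25 mM sodium phosphate pH 7.4, 150 mM NaCl, TCEP, IgG, Thesit; compound dosing: single point, 20 µM; schedule: 1 h incubation at room temperature before polarization reading; measured by: FP readout, S and P plane fluorescence; read-out basis: percent inhibition from loss of millipolarization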
# ALR H2O2 inh: inhibitors of human sulfhydryl oxidase ALR | actives 3.8% (n = 290,000) | AID 485317 | inhibition, % (concentration not given with the values) | purified ALR, DTT oxidation, H2O2 HRP-luminol luminescence;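 active means mean replicate inhibition above about 79%, with every replicate also reaching it, limit read from the data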
# Target sequence (P55789 whole entry, looked up): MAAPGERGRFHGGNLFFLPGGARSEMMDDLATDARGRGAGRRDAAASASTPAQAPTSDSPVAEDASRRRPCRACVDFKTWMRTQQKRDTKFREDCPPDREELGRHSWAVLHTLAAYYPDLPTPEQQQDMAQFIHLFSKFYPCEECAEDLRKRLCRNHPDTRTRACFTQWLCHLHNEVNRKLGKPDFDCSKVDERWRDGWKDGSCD
# CAL PDZ FP-2: CAL PDZ (human) peptide binding inhibition | purified CAL PDZ, TMR-peptide fluorescence polarization, 1 h | inhibition, % at 24.9 µM | actives 0.92% (n = 300,000);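 active means mean inhibition of at least 30% with at least half of replicates also reaching 30%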;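 further: 0% = DMSO neutral control and 100% = excess unlabeled competitor peptide PRC23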
# Active calls of the source: *; x = no result given. This is a sample that favours compounds with a hit; in the whole collection about 4.3% have one here.
SMILES,Dyrk1A ADPGlo,Rtt109 Vps75,CAL PDZ FP-1,ALR H2O2 inh,CAL PDZ FP-2
C(=N\Nc1nc2ccccc2[nH]1)/c1c[nH]c2ccccc12,x,0.5,2.3,99.3*,6.1
O=C(CCS(=O)(=O)Cc1ccccc1)N1CCN(c2ccccc2)CC1,11.7,3.1,-0.1,98.8*,-2.7
Oc1ccc(/C=N/Nc2ccc(C(F)(F)F)cn2)cc1,x,-5.3,-0.3,96.6*,-0.6
NC(=O)C1c2ccccc2Oc2ccccc21,0.0,-3.2,x,-21.5,74.5*
Cc1cccc(NC(=O)COC(=O)c2nn(C)c(=O)c3ccccc23)c1C,-5.0,-0.1,2.9,-0.1,-2.9
CC1=C/C(=N\OS(=O)(=O)c2ccccc2)C(C(C)C)=CC1=O,3.2,0.0,-0.7,98.0*,-6.1
CC1(C)Cc2c(c(-c3ccccc3)nc3[nH][nH]c(=O)c23)CO1,7.5,-6.5,x,99.2*,-0.7
CCCCCN1CC(=O)N2[C@@H](Cc3c([nH]c4ccccc34)C2(C)C)C1=O,4.1,-5.9,-0.7,0.8,-0.6
CCCCNC(=O)[C@H]1C[C@H]1[C@@H](O)[C@H](CO)NC(=O)[C@H](COCc1ccccc1)NC(=O)OC(C)(C)C,9.5,2.3,-0.9,0.5,-1.5
O=c1oc2ccccc2cc1-c1ccc(O)cc1,24.2,5.3,-0.6,94.5*,-2.3
CCOC(=O)N1CCN=C1SCc1ccc(Cl)c(Cl)c1,x,2.9,-1.2,98.6*,1.2
O=C1CCCN1CCCNC(=S)Nc1ccccc1,x,x,x,1.1,x
CC(C)c1cccc(C(C)C)c1NC(=O)CCN1C(=O)NC2(CCCC2)C1=O,-0.6,8.1,-1.3,-1.4,-3.2
COc1ccccc1NC(=O)Cn1nc(-c2ccncc2)nc1SCC(=O)NC1CCCC1,9.5,-4.9,-4.4,-3.7,36.2*
S=c1[nH]nc(C2CCCCC2)n1/N=C/c1ccccn1,0.8,6.6,-0.4,96.0*,7.5
Cc1nn(Cc2ccccc2)c(C)c1NC(=O)Cn1nc([N+](=O)[O-])c(Cl)c1C,-4.8,-7.9,-0.9,-3.7,-4.5
Cc1ccc(-c2cc(-c3ccccc3[N+](=O)[O-])[nH]n2)c(O)c1,26.2,0.0,-0.7,90.4*,x
COc1ccc([N+](=O)[O-])c(S(=O)(=O)c2ccccc2)n1,x,x,x,97.0*,x
Cc1cc(C)nc(NS(=O)(=O)c2ccc(NC(=O)COc3ccccc3F)cc2)n1,x,5.8,-1.8,52.3,2.6
CCOc1ccccc1C(=O)NCC(=O)OCCOc1cccc(Cl)c1,-1.0,1.3,-1.8,-5.4,-1.8
Fc1ccc(-n2[nH]nnc2=S)cc1N1CCCC1,-0.6,x,-1.8,82.2*,-0.8
CN1CCc2cccc3c2[C@@H]1Cc1ccc(O)c(O)c1-3,7.6,60.1*,-0.1,x,-2.3
Cn1c(SCC(=O)NCc2ccccc2)ncc(C(=O)Nc2ccccc2)c1=O,-1.6,3.5,-1.1,-0.5,-0.9
COc1ccccc1NC1CCCCC1NS(=O)(=O)c1ccc(C)cc1 (stereo not drawn),x,0.7,-1.3,x,-2.2
COc1cc(C(=O)NCc2nnc(SCC(=O)Nc3cc(C)cc(C)c3)o2)cc(OC)c1OC,-1.2,2.2,-2.0,97.3*,-0.6
SMILES,Dyrk1A ADPGlo,Rtt109 Vps75,CAL PDZ FP-1,ALR H2O2 inh,CAL PDZ FP-2
CCN(CC)C(=O)CSC(Nc1ccc(F)cc1)=C(C#N)C#N,9.4,-0.1,-1.3,98.8*,x
Cc1ccc(CC(=O)N(C)CC(=O)Nc2ccc(N3CCOCC3)cc2)cc1C,-13.1,24.9,-0.7,99.4*,2.4
Cc1ccc(OCCC(=O)N2CCN(c3ccc(O)cc3)CC2)cc1,-2.6,21.9,-1.7,99.6*,-2.3
Cc1cc(C)cc(N(CCC#N)C(=O)COC(=O)C2CCN(c3ccc(C(F)(F)F)cn3)CC2)c1,3.3,-2.6,-0.2,-4.0,-2.5
CCOc1cc(/C=C2\NC(=S)N(C)C2=O)ccc1OCc1ccc(C(=O)O)cc1,3.0,6.2,-1.7,88.8*,-2.7
COc1ccc2[nH]c(C(=O)O)c(NS(=O)(=O)c3ccc(OC)c(OC)c3)c2c1,9.5,-9.1,0.8,x,-2.4
COc1ccc(NC(=O)c2sc3ncn(CC(=O)N4CCCCC4)c(=O)c3c2C)cc1OC,-4.4,0.5,-3.3,-8.6,3.4
O=C(NNC(=O)c1ccc([N+](=O)[O-])cc1)c1ccc(Br)cc1,-5.7,1.4,x,8.4,-2.3
O=C(COC(=O)c1cc(=O)[nH]c2ccccc12)Nc1cccc(S(=O)(=O)N2CCOCC2)c1,0.9,0.3,-6.5,-2.5,75.9*
Cn1c(=O)n(C)c2cc(N3CCCCC3)c(NC(=O)c3ccccc3)cc21,5.5,-7.5,1.3,-0.4,x
COc1cccc(N2CCN(C(=O)CCS(=O)(=O)c3ccc4c(c3)oc(=O)n4C)CC2)c1,-3.0,1.3,-2.0,98.4*,4.0
CCOC(=O)C1CCN(Cc2ccc(O)c(OC)c2)CC1,-7.8,1.8,-0.2,2.2,0.0
CCN(CCCNS(=O)(=O)c1ccc2c(c1)CCN2C(C)=O)c1cccc(C)c1,-0.3,2.1,-0.7,96.7*,x
O=C(CCC(=O)N(CC(=O)NC1CCCCC1)Cc1cccs1)Nc1nccs1,1.7,-16.5,0.2,0.4,3.6
CC(=O)Nc1sc(NC(=O)c2ccccc2)nc1-c1cccs1,0.9,16.0,0.5,98.0*,1.9
O=C(CCCc1c[nH]c2ccccc12)NCC1COc2ccccc2O1 (stereo not drawn),1.9,-14.8,0.2,97.5*,2.2
CCN(CC)c1ccc(/C=N/NC(=O)c2ccc3nc[nH]c3c2)c(O)c1,13.4,-2.6,2.1,97.0*,-0.4
CC1CCCCN1CCNC(=O)C1CCCN(S(=O)(=O)c2cccc3nsnc23)C1 (stereo not drawn),-8.6,5.9,-2.8,-3.2,-3.5
Cc1cc(C(=O)NNC(=O)Nc2ccc(Cl)cc2)no1,-1.4,-0.3,0.2,18.7,x
CCCc1ccc(S(=O)(=O)N2CCN(C(C)C(=O)NCc3ccccc3)CC2)cc1 (stereo not drawn),3.5,20.0,0.2,x,-3.6
CC(C)(C)NC(=O)C(c1cccs1)N(Cc1ccc(F)cc1)C(=O)c1csnn1 (stereo not drawn),-5.9,-9.0,x,9.4,0.8
CC(C)C(NC(=O)/C(=C/c1ccco1)NC(=O)c1ccc(Br)o1)C(=O)O (stereo not drawn),1.5,x,-0.7,0.3,6.7
COc1ccc(C(=O)NC=C2C(=O)OC(C)(C)OC2=O)cc1,2.1,-6.4,0.3,26.5,-3.7
CCn1c(SCC(=O)O)nnc1-c1cccnc1,0.3,-10.2,0.2,0.6,-2.2
COCCNC(=O)c1onc(CSc2cc(C)cc(C)c2)c1C(=O)O,-12.2,-3.9,-1.3,42.0,-2.4
SMILES,Dyrk1A ADPGlo,Rtt109 Vps75,CAL PDZ FP-1,ALR H2O2 inh,CAL PDZ FP-2
N/C(=N\O)c1ccc(Oc2ccccc2Cl)c([N+](=O)[O-])c1,8.4,-2.4,-1.4,98.1*,-3.7
CC(=O)Nc1ccc(S(=O)(=O)N2CCN=C2SCc2ccccc2C)cc1,-3.9,-5.7,1.2,97.8*,-5.9
CC(C)OCCCn1c(=NC(=O)c2ccncc2)c(C#N)cc2c(=O)n3ccccc3nc21,-4.2,1.8,-0.3,97.3*,0.5
Cc1ccc(COc2ccsc2-c2n[nH]c(=S)n2C)cc1,-3.0,-2.5,-0.3,5.4,-2.3
Cc1cccnc1NC(=S)Nc1ccc(Cl)c(Cl)c1,2.3,1.0,-2.2,-0.9,-1.1
CCC(C(=O)N1CCN(Cc2ccc3c(c2)OCO3)CC1)n1c(=O)[nH]c2ccccc2c1=O (stereo not drawn),0.6,6.0,-1.5,-1.8,1.6
CC(C)CNC(=O)c1ccc(NC(=O)c2ccccc2[N+](=O)[O-])cc1,-2.9,0.9,1.1,39.2,-1.6
